Data taken from ChEMBL document CHEMBL4190227, “Syntheses, toxicities and anti-inflammation of H2S-donors based on non-steroidal anti-inflammatory drugs” (Eur J Med Chem, 2017).
The source made the active and inactive calls. The rule behind the calls is not given here.

Legend:
Danio rerio [1] = species on record: Danio rerio; experiment: Effect on locomotor activity in wild type AB zebrafish larvae assessed as decrease in total swimming distance at 0.5 to 1 uM measured for 5 mins at 144 hrs post fertilization by visible light test; format: ADME, organism-based; conditions: in vivo
RAW264.7 [2] = experiment: Antiinflammatory activity in mouse RAW264.7 cells assessed as increase in LPS-induced HO-1 expression incubated for 24 hrs post LPS induction by ELISA; format: functional, cell-based
Method in brief: (§1)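 LPS (1 μg/mL) for 4 h, then compound at 10, 50, 100 μM for 24 h; cells lysed in RIPA, spun 12,000×g 10 min, protein normalised by BCA to 0.1 mg/mL; target (TNF-α, HO-1, IL-10 or COX-2) quantified by sandwich ELISA kit with mouse-specific polyclonal antibodies; four independent experiments.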

RAW264.7 [3] = experiment: Antiinflammatory activity in mouse RAW264.7 cells assessed as increase in IL10 levels at 10 to 100 uM measured after 24 hrs in absence of LPS by ELISA; format: functional, cell-based
Method in brief: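 Macrophages exposed 24 h to 10, 50, 100 μM without LPS; lysates (RIPA, 12,000×g spin) normalised by BCA to 0.1 mg/mL protein; IL-10 measured by mouse-specific sandwich ELISA kit; four independent experiments, mean ± SD.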

L02 = experiment: Cytotoxicity against human LO2 cells assessed as reduction in cell survival after 24 hrs by MTT assay; format: cell-based; conditions: L02, 24 h
Danio rerio [4] = species on record: Danio rerio; experiment: Toxicity in AB zebrafish embryo assessed as reduction in embryonic spontaneous movement frequency per minute at 0.5 uM measured at 24 hrs post fertilization by stereoscopic dissecting light microscopic analysis; format: organism-based; conditions: in vivo
Method in brief: (§2)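 AB embryos exposed from 4 to 24 hpf to compound (0.5–20 μM) or DMF vehicle (1:1000); ten embryos per group chosen randomly; spontaneous movement recorded under stereoscopic dissecting microscope, frequency per min counted at 24 hpf; three independent experiments, mean ± SD.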

HepG2 = experiment: Cytotoxicity against human HepG2 cells assessed as reduction in cell survival after 24 hrs by MTT assay; format: cell-based; conditions: HepG2, 24 h
Danio rerio [5] = species on record: Danio rerio; experiment: Effect on locomotor activity in wild type AB zebrafish larvae assessed as decrease in total swimming distance at 10 uM measured for 5 mins at 144 hrs post fertilization by visible light test; format: ADME, organism-based; conditions: in vivo
Danio rerio [6] = species on record: Danio rerio; experiment: Toxicity in AB zebrafish embryo assessed as effect on hatching rate of embryos at 0.5 to 1 uM measured at 48 hrs post fertilization by dissecting light microscopic analysis; format: organism-based; conditions: in vivo
Method in brief: (§3)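 AB embryos exposed from 4 to 72 hpf to compound (0.5–20 μM) or DMF vehicle (1:1000), one embryo per well; hatch rate scored at 48 hpf; n=100 per group in three replicates; three independent experiments, mean ± SD.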

RAW264.7 [7] = experiment: Antiinflammatory activity in mouse RAW264.7 cells assessed as increase in LPS-induced IL10 levels at 10 to 100 uM incubated for 24 hrs post LPS induction by ELISA; format: functional, cell-based; method in brief: as §1
Danio rerio [8] = species on record: Danio rerio; experiment: Toxicity in AB zebrafish embryo assessed as reduction in hatching rate of embryos measured at 48 hrs post fertilization by dissecting light microscopic analysis; format: organism-based; conditions: in vivo; method in brief: as §3
Danio rerio [9] = species on record: Danio rerio; experiment: Toxicity in AB zebrafish embryo assessed as reduction in hatching rate of embryos at 5 to 20 uM measured at 48 hrs post fertilization by dissecting light microscopic analysis; format: organism-based; conditions: in vivo; method in brief: as §3
RAW264.7 [10] = experiment: Antiinflammatory activity in mouse RAW264.7 cells assessed as reduction in LPS-induced TNFalpha levels incubated for 24 hrs post LPS induction by ELISA; format: functional, cell-based; method in brief: as §1
Danio rerio [11] = species on record: Danio rerio; experiment: Toxicity in AB zebrafish embryo assessed as reduction in embryonic spontaneous movement frequency per minute measured at 24 hrs post fertilization by stereoscopic dissecting light microscopic analysis; format: organism-based; conditions: in vivo; method in brief: as §2
[12] = target: T1, Nitric oxide synthase, inducible (Mus musculus) (UniProt P29477); experiment: Inhibition of iNOS in mouse RAW264.7 cells assessed as reduction in LPS-induced NO production administered for 24 hrs post LPS induction by Griess method; format: cell-based
T1 sequence (whole entry): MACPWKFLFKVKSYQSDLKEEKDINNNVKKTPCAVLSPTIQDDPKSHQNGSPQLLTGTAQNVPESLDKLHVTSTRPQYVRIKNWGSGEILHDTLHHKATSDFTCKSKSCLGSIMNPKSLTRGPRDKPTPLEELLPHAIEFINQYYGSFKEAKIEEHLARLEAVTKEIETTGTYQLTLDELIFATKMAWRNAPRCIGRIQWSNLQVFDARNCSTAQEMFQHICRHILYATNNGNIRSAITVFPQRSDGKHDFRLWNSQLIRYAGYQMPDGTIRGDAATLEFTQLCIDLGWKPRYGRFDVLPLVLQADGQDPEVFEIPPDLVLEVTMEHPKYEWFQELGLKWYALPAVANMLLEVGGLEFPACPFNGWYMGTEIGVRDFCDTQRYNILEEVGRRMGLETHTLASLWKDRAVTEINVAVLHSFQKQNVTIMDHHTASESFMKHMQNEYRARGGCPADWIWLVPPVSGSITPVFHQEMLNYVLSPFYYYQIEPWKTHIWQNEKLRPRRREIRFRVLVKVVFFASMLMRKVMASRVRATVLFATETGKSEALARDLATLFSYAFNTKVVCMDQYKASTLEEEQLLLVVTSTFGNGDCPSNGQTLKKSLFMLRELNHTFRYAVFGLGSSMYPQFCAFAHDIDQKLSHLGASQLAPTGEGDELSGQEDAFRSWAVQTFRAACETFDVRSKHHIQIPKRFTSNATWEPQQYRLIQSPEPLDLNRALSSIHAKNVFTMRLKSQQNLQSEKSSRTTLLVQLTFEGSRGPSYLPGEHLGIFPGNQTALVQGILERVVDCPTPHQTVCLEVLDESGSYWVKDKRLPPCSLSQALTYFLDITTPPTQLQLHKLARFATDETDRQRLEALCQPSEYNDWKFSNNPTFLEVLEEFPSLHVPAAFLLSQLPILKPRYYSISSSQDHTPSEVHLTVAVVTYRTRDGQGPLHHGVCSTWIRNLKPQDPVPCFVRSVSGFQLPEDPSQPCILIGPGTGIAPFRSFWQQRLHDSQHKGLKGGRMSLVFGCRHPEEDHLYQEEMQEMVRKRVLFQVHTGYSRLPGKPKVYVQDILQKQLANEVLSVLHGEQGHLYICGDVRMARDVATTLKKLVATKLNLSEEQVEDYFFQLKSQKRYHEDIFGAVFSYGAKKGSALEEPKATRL
Method in brief: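 RAW264.7 cells stimulated with LPS 1 μg/mL for 4 h, then compound (10, 50, 100 μM) for 24 h; culture medium reacted with Griess reagents I and II, absorbance 570 nm; nitrite from sodium nitrite standard curve (0–100 μM in medium); four independent experiments, mean ± SD.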

Danio rerio [13] = species on record: Danio rerio; experiment: Toxicity in AB zebrafish embryo assessed as reduction in number of embryos alive at 120 hrs post fertilization by dissecting light microscopic analysis; format: organism-based; conditions: in vivo
Method in brief: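 Wild-type AB embryos, 100 per group split into three replicates, one per well in 200 μL test solution, plates sealed; DMF vehicle control (1:1000); mortality recorded at 24–168 hpf intervals; three independent experiments, mean ± SD.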

RAW264.7 [14] = experiment: Antiinflammatory activity in mouse RAW264.7 cells assessed as increase in LPS-induced HO-1 expression at 100 uM incubated for 24 hrs post LPS induction by ELISA relative to contol; format: functional; method in brief: as §1

SMILES	Activity (Danio rerio [1])	Activity (RAW264.7 [2])	Activity (RAW264.7 [3])	IC50 (L02) [µM]	Activity (Danio rerio [4])	IC50 (HepG2) [µM]	Activity (Danio rerio [5])	Activity (Danio rerio [6])	Activity (RAW264.7 [7])	Activity (Danio rerio [8])	Activity (Danio rerio [9])	Activity (RAW264.7 [10])	Activity (Danio rerio [11])	inhibition [12]	Activity (Danio rerio [13])	fold change (FC) (RAW264.7 [14])
CC(C)Cc1ccc(C(C)C(=O)Oc2ccc(C(N)=S)cc2)cc1 (configuration not stated)	Non-Toxic	Dose-dependent effect	Active	221	Non-Toxic	89.3	Toxic	Non-Toxic	Active	Dose-dependent effect	Toxic	Dose-dependent effect	Dose-dependent effect	Dose-dependent effect	Dose-dependent effect	>3
CC(=O)Nc1ccc(OC(=O)CCCCC2CCSS2)cc1 (configuration not stated)	Non-Toxic	Dose-dependent effect	Active	1790	Non-Toxic	966	Toxic	Non-Toxic	Active	Dose-dependent effect	Toxic	Dose-dependent effect	Dose-dependent effect	Dose-dependent effect	Dose-dependent effect	<=2
